Consider 1 compound from paper PMC5108244 (ACS Infectious Diseases, 2016).

The test system of assay [1] is T. brucei rhodesiense STIB900 strain. Put plainly: Early-stage T. brucei infection model in mice. It counts as in vivo. The method in brief: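 Female Swiss Webster mice (6–8 weeks, n = 4/group) infected ip on day 0 with 1 × 10^4 fresh-culture bloodstream-form parasites diluted in IMDM. Oral dosing twice daily, days 2–5 (eight doses), in 5% DMSO, 7% EtOH, 3% Tween-80 in saline; vehicle group in parallel; benzoxaborole reference as positive control. Parasitemia checked microscopically in tail blood through day 60.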

The test system of assay [2] is T. brucei brucei TREU667 strain. Put plainly: Late-stage T. brucei infection model in mice. The class given is in vivo. Particulars: mice n = 5, orally 25 mg/kg qd for 10 days, monitored 90 days. The essentials: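 Female Swiss Webster mice (6–8 weeks, n = 5/group) infected ip on day 0 with 1 × 10^4 donor-mouse parasites in IMDM. From day 7, oral dosing for 10 days in DMSO/EtOH/Tween-80/saline: test compound 50 mg/kg bid, benzoxaborole control 25 mg/kg qd, vehicle bid. Diminazene control: single ip dose of 10 mg/kg on day 7. Tail blood checked microscopically at least twice weekly to day 30, then weekly to day 90. Parasitemic mice euthanized.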

The structures appear in SMILES notation.

On to `CC1(C)OB(O)c2cc(NC(=O)c3ccc(F)cc3C(F)(F)F)ccc21` [compound 14, 4-fluoro-N-(1-hydroxy-3,3-dimethyl-2,1-benzoxaborol-6-yl)-2-(trifluoromethyl)benzamide], for which the “cures as of day 60” value in assay [1] (mice n = 4, 1 mg/kg po bid for 4 days) is 0/4; in assay [1] (mice n = 4, 5 mg/kg po bid for 4 days) it was 1/4; in assay [1] (mice n = 4, 10 mg/kg po bid for 4 days), 4/4. The “mice free of infection at the end of the experiment” value in assay [2] was “all survived and were free of infection”.
